Reference: ChEMBL document CHEMBL1770123, “SPF32629A and SPF32629B: enantioselective synthesis, determination of absolute configuration, cytotoxicity and antibacterial evaluation” (Eur J Med Chem, 2011)
In brackets after ≈: the same amount, converted by molar mass.

Legend:
[1] = tested on: Staphylococcus aureus; assay: Antimicrobial activity against Staphylococcus aureus at 500 ug/disc after 24 hrs by disc diffusion method; assay type: functional; details: read-out: DIZ
Procedure, shortened: (§1)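 Disc diffusion on 2.4% Mueller-Hinton agar inoculated with the strain. Paper discs 6 mm across were loaded with test compound and placed on the agar. Plates were incubated at 37 °C for 24 h. Read-out was the diameter of the inhibition zone in mm.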

[2] = tested on: Bacillus subtilis; assay: Antimicrobial activity against Bacillus subtilis after 24 hrs by microdilution method; assay type: functional
Procedure, shortened: (§2)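 Growth was judged by turbidity, and the MIC was taken as the minimum concentration giving the lowest growth. Amikacin served as reference.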

[3] = tested on: Salmonella typhimurium; assay: Antimicrobial activity against Salmonella Typhimurium after 24 hrs by microdilution method; assay type: functional, Salmonella enterica subsp. enterica serovar Typhimurium; details: Salmonella enterica; procedure, shortened: as §2
[4] = tested on: A549; assay: Cytotoxicity against human A549 cells assessed as cell death at 10 ug after 48 hrs by MTT assay; assay type: functional
Procedure, shortened: (§3)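 A549 cells were grown in DMEM with 2 mmol L-glutamine, 10% FBS, penicillin (50 IU/mL) and streptomycin, at 37 °C and 5% CO2. 1×10^4 cells/well were plated and treated 24 h later with compound diluted in medium for 48 h. Controls were DMSO-matched and untreated wells. MTT 0.4 mg/mL in PBS was added for 4 h in the dark, then DMSO for 4 h. A540 was read and reported as % live cells relative to untreated.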

[5] = tested on: Staphylococcus aureus; assay: Antimicrobial activity against methicillin-resistant Staphylococcus aureus strain 4 TB5G at 1000 ug/disc after 24 hrs by disc diffusion method; assay type: functional; details: read-out: DIZ; procedure, shortened: as §1
[6] = tested on: A549; assay: Cytotoxicity against human A549 cells after 48 hrs by MTT assay; assay type: functional, cell-based; details: A549, 48 h
Procedure, shortened: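 A549 cells were kept in DMEM with 2 mM L-glutamine, 10% FBS, penicillin 50 IU/mL and streptomycin at 37 °C under 5% CO2. 1×10^4 cells per well were treated 24 h after seeding with compounds diluted in medium for 48 h. MTT (0.4 mg/mL in PBS) was added for 4 h in the dark, formazan was dissolved in DMSO for 4 h and absorbance read at 540 nm. Viability was expressed as % of untreated cells, and IC50 was derived.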

[7] = tested on: Staphylococcus aureus; assay: Antimicrobial activity against methicillin-resistant Staphylococcus aureus strain 1 TB3G at 1000 ug/disc after 24 hrs by disc diffusion method; assay type: functional; details: read-out: DIZ; procedure, shortened: as §1
[8] = tested on: Staphylococcus aureus; assay: Antimicrobial activity against methicillin-resistant Staphylococcus aureus strain 4 TB5G at 500 ug/disc after 24 hrs by disc diffusion method; assay type: functional; details: read-out: DIZ; procedure, shortened: as §1
[9] = Inhibition of human elastase
[10] = tested on: Staphylococcus aureus; assay: Antimicrobial activity against Staphylococcus aureus at 1000 ug/disc after 24 hrs by disc diffusion method; assay type: functional; details: read-out: DIZ
[11] = tested on: Staphylococcus epidermidis; assay: Antimicrobial activity against Staphylococcus epidermidis at 500 ug/disc after 24 hrs by disc diffusion method; assay type: functional; details: read-out: DIZ
[12] = tested on: Bacillus subtilis; assay: Antimicrobial activity against Bacillus subtilis at 500 ug/disc after 24 hrs by disc diffusion method; assay type: functional; details: read-out: DIZ
[13] = tested on: Staphylococcus aureus; assay: Antimicrobial activity against Staphylococcus aureus after 24 hrs by microdilution method; assay type: functional; procedure, shortened: as §2
[14] = tested on: Listeria monocytogenes; assay: Antimicrobial activity against Listeria monocytogenes at 500 ug/disc after 24 hrs by disc diffusion method; assay type: functional; details: read-out: DIZ
[15] = tested on: Staphylococcus aureus; assay: Antimicrobial activity against methicillin-resistant Staphylococcus aureus strain 2 TB4G at 1000 ug/disc after 24 hrs by disc diffusion method; assay type: functional; details: read-out: DIZ; procedure, shortened: as §1
[16] = tested on: Salmonella typhimurium; assay: Antimicrobial activity against Salmonella Typhimurium at 500 ug/disc after 24 hrs by disc diffusion method; assay type: functional, Salmonella enterica subsp. enterica serovar Typhimurium; details: Salmonella enterica, read-out: DIZ
[17] = tested on: Staphylococcus epidermidis; assay: Antimicrobial activity against Staphylococcus epidermidis after 24 hrs by microdilution method; assay type: functional; procedure, shortened: as §2
[18] = tested on: Escherichia coli; assay: Antimicrobial activity against Escherichia coli at 1000 ug/disc after 24 hrs by disc diffusion method; assay type: functional; details: read-out: DIZ
[19] = tested on: Staphylococcus aureus; assay: Antimicrobial activity against methicillin-resistant Staphylococcus aureus strain 1 TB3G at 500 ug/disc after 24 hrs by disc diffusion method; assay type: functional; details: read-out: DIZ; procedure, shortened: as §1
[20] = tested on: Klebsiella pneumoniae; assay: Antimicrobial activity against Klebsiella pneumoniae at 1000 ug/disc after 24 hrs by disc diffusion method; assay type: functional; details: read-out: DIZ
[21] = target: T1, Chymase (Homo sapiens, UniProt P23946); assay: Inhibition of human chymase
T1 sequence (P23946 whole entry): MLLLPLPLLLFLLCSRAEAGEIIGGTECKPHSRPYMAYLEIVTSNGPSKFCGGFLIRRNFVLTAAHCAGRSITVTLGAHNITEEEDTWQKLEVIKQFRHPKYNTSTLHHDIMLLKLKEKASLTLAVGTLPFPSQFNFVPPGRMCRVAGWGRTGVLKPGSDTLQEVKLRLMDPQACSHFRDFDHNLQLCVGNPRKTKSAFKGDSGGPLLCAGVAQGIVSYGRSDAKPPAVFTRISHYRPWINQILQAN

[22] = tested on: Staphylococcus epidermidis; assay: Antimicrobial activity against Staphylococcus epidermidis at 1000 ug/disc after 24 hrs by disc diffusion method; assay type: functional; details: read-out: DIZ
[23] = tested on: Staphylococcus aureus; assay: Antimicrobial activity against methicillin-resistant Staphylococcus aureus strain 1 TB3G after 24 hrs by microdilution method; assay type: functional
Procedure, shortened: (§4)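 Growth was judged by turbidity. The MIC was taken as the lowest concentration giving the lowest growth.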

[24] = tested on: Escherichia coli; assay: Antimicrobial activity against Escherichia coli after 24 hrs by microdilution method; assay type: functional; procedure, shortened: as §2
[25] = tested on: Staphylococcus aureus; assay: Antimicrobial activity against methicillin-resistant Staphylococcus aureus strain 2 TB4G after 24 hrs by microdilution method; assay type: functional; procedure, shortened: as §4
[26] = tested on: Klebsiella pneumoniae; assay: Antimicrobial activity against Klebsiella pneumoniae at 500 ug/disc after 24 hrs by disc diffusion method; assay type: functional; details: read-out: DIZ
[27] = tested on: A549; assay: Cytotoxicity against human A549 cells assessed as cell death at 2 ug after 48 hrs by MTT assay; assay type: functional; procedure, shortened: as §3
[28] = tested on: Listeria monocytogenes; assay: Antimicrobial activity against Listeria monocytogenes at 1000 ug/disc after 24 hrs by disc diffusion method; assay type: functional; details: read-out: DIZ
[29] = tested on: Salmonella typhimurium; assay: Antimicrobial activity against Salmonella Typhimurium at 1000 ug/disc after 24 hrs by disc diffusion method; assay type: functional, Salmonella enterica subsp. enterica serovar Typhimurium; details: Salmonella enterica, read-out: DIZ
[30] = tested on: A549; assay: Cytotoxicity against human A549 cells assessed as cell death at 1 ug after 48 hrs by MTT assay; assay type: functional; procedure, shortened: as §3
[31] = tested on: A549; assay: Cytotoxicity against human A549 cells assessed as cell death at 25 ug after 48 hrs by MTT assay; assay type: functional; procedure, shortened: as §3
[32] = tested on: Staphylococcus aureus; assay: Antimicrobial activity against methicillin-resistant Staphylococcus aureus strain 2 TB4G at 500 ug/disc after 24 hrs by disc diffusion method; assay type: functional; details: read-out: DIZ; procedure, shortened: as §1
[33] = tested on: Staphylococcus aureus; assay: Antimicrobial activity against methicillin-resistant Staphylococcus aureus strain 4 TB5G after 24 hrs by microdilution method; assay type: functional; procedure, shortened: as §4
[34] = tested on: Listeria monocytogenes; assay: Antimicrobial activity against Listeria monocytogenes after 24 hrs by microdilution method; assay type: functional; procedure, shortened: as §2
[35] = tested on: A549; assay: Cytotoxicity against human A549 cells assessed as cell death at 5 ug after 48 hrs by MTT assay; assay type: functional; procedure, shortened: as §3
[36] = tested on: Bacillus subtilis; assay: Antimicrobial activity against Bacillus subtilis at 1000 ug/disc after 24 hrs by disc diffusion method; assay type: functional; details: read-out: DIZ
[37] = tested on: Klebsiella pneumoniae; assay: Antimicrobial activity against Klebsiella pneumoniae after 24 hrs by microdilution method; assay type: functional; procedure, shortened: as §2
[38] = tested on: Escherichia coli; assay: Antimicrobial activity against Escherichia coli at 500 ug/disc after 24 hrs by disc diffusion method; assay type: functional; details: read-out: DIZ

SMILES: CC(C)CC(=O)OC(c1ccccc1)c1cc(O)c(C(=O)O)c(=O)[nH]1 (racemic)
- zone of inhibition at 500 µg/disc [1]: 7 mm
- MIC [2]: 25 µg/mL (≈ 72.4 µM)
- MIC [3]: > 100 µg/mL
- Activity [4]: 71.07%
- zone of inhibition at 1000 µg/disc [5]: 12 mm
- IC50 [6]: 11 µM
- zone of inhibition at 1000 µg/disc [7]: 10 mm
- zone of inhibition at 500 µg/disc [8]: 6 mm
- IC50 [9]: 4.5 µg/mL (≈ 13 µM)
- zone of inhibition at 1000 µg/disc [10]: 15 mm
- zone of inhibition at 500 µg/disc [11]: 8 mm
- zone of inhibition at 500 µg/disc [12]: 7 mm
- MIC [13]: > 100 µg/mL
- zone of inhibition at 500 µg/disc [14]: 11 mm
- zone of inhibition at 1000 µg/disc [15]: 12 mm
- zone of inhibition at 500 µg/disc [16]: 9 mm
- MIC [17]: > 100 µg/mL
- zone of inhibition at 1000 µg/disc [18]: 15 mm
- zone of inhibition at 500 µg/disc [19]: 5 mm
- zone of inhibition at 1000 µg/disc [20]: 21 mm
- IC50 [21]: 1.22 µM
- zone of inhibition at 1000 µg/disc [22]: 17 mm
- MIC [23]: > 100 µg/mL
- MIC [24]: 50 µg/mL (≈ 145 µM)
- MIC [25]: > 100 µg/mL
- zone of inhibition at 500 µg/disc [26]: 12 mm
- Activity [27]: 21.53%
- zone of inhibition at 1000 µg/disc [28]: 20 mm
- zone of inhibition at 1000 µg/disc [29]: 20 mm
- Activity [30]: 7.07%
- Activity [31]: 81.53%
- zone of inhibition at 500 µg/disc [32]: 7 mm
- MIC [33]: > 100 µg/mL
- MIC [34]: 50 µg/mL (≈ 145 µM)
- Activity [35]: 44%
- zone of inhibition at 1000 µg/disc [36]: 13 mm
- MIC [37]: 50 µg/mL (≈ 145 µM)
- zone of inhibition at 500 µg/disc [38]: 8 mm
